According to ChEMBL document CHEMBL2380209, “Synthesis and pharmacological characterization of 4-substituted-2-aminobicyclo[3.1.0]hexane-2,6-dicarboxylates: identification of new potent and selective metabotropic glutamate 2/3 receptor agonists” (J Med Chem, 2013):
Each block holds one compound with its values, some of them ahead of it.

Experiments:
[1] = Cmax in Sprague-Dawley rat at 3 mg/kg, po up to 24 hrs by LC/MS/MS analysis; type: ADME, organism-based; parameters: dose 3 mg/kg, route oral; conditions: in vivo
Outline: (§1)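 Fasted male Sprague Dawley rats (~250 g) were dosed with an aqueous solution adjusted to pH 7-7.5 with NaOH, by oral gavage (1, 3, 10 mg/kg) or intravenously (3 mg/kg). Serial jugular-catheter blood samples (11-12 per rat) went into EDTA tubes over 24 h. Plasma was extracted by SPE with an analog internal standard and run on an anion-exchange HPLC column, SRM m/z 204.1 > 77.1. Parameters came from noncompartmental analysis and are reported as means.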

[2] = Initial plasma concentration in Sprague-Dawley rat at 3 mg/kg, iv by LC/MS/MS analysis; type: ADME, organism-based; parameters: dose 3 mg/kg, route intravenous; outline: as §1
[3] = Tmax in Sprague-Dawley rat at 3 mg/kg, po by LC/MS/MS analysis; type: ADME, organism-based; parameters: dose 3 mg/kg, route oral; conditions: in vivo; outline: as §1
[4] = target: Metabotropic glutamate receptor 8 (Homo sapiens, UniProt O00222); assay: Agonist activity at human mGlu8 receptor expressed in golden Syrian hamster AV12 cells coexpressing EAAT1 after 20 mins by FLIPR assay; type: cell-based
Metabotropic glutamate receptor 8, sequence (O00222 whole entry): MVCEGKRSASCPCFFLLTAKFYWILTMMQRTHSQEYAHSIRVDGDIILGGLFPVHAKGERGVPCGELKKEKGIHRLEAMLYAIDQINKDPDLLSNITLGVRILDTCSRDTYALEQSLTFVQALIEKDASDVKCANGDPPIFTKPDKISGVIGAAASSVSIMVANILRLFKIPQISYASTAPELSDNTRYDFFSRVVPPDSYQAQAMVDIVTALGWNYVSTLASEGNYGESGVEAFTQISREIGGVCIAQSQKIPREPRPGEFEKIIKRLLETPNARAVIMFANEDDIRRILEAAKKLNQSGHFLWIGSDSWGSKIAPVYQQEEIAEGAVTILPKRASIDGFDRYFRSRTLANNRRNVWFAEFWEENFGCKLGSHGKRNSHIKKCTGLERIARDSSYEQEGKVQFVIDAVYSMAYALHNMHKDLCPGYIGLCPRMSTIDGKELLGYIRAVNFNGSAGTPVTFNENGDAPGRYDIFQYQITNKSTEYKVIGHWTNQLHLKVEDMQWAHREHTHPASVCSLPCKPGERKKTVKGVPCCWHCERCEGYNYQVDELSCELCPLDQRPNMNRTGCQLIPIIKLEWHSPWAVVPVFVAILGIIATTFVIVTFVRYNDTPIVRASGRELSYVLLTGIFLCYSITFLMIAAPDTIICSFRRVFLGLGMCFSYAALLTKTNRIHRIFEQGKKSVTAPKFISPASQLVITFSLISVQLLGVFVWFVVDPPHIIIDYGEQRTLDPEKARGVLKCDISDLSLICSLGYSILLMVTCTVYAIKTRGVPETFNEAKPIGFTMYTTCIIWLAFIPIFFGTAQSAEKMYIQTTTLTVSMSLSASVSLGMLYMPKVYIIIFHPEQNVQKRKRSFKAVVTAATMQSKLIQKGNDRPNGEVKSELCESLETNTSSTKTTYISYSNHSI

[5] = AUC (0 to 24 hrs) in Sprague-Dawley rat at 1 mg/kg, po by LC/MS/MS analysis; type: ADME, organism-based; parameters: time < 24 hr, dose 1 mg/kg, route oral; conditions: plasma; outline: as §1
[6] = Half life in Sprague-Dawley rat at 10 mg/kg, po by LC/MS/MS analysis; type: ADME, organism-based; parameters: dose 10 mg/kg, route oral; conditions: in vivo; outline: as §1
[7] = Tmax in Sprague-Dawley rat at 10 mg/kg, po by LC/MS/MS analysis; type: ADME, organism-based; parameters: dose 10 mg/kg, route oral; conditions: in vivo; outline: as §1
[8] = Clearance in Sprague-Dawley rat at 3 mg/kg, iv up to 24 hrs by LC/MS/MS analysis; type: ADME, organism-based; parameters: dose 3 mg/kg, route intravenous; conditions: in vivo; outline: as §1
[9] = target: T1, Metabotropic glutamate receptor 3 (Homo sapiens, UniProt Q14832); assay: Agonist activity at human mGlu3 receptor expressed in golden Syrian hamster AV12 cells coexpressing EAAT1 after 20 mins by HTRF assay; type: cell-based
T1 sequence (Q14832 whole entry): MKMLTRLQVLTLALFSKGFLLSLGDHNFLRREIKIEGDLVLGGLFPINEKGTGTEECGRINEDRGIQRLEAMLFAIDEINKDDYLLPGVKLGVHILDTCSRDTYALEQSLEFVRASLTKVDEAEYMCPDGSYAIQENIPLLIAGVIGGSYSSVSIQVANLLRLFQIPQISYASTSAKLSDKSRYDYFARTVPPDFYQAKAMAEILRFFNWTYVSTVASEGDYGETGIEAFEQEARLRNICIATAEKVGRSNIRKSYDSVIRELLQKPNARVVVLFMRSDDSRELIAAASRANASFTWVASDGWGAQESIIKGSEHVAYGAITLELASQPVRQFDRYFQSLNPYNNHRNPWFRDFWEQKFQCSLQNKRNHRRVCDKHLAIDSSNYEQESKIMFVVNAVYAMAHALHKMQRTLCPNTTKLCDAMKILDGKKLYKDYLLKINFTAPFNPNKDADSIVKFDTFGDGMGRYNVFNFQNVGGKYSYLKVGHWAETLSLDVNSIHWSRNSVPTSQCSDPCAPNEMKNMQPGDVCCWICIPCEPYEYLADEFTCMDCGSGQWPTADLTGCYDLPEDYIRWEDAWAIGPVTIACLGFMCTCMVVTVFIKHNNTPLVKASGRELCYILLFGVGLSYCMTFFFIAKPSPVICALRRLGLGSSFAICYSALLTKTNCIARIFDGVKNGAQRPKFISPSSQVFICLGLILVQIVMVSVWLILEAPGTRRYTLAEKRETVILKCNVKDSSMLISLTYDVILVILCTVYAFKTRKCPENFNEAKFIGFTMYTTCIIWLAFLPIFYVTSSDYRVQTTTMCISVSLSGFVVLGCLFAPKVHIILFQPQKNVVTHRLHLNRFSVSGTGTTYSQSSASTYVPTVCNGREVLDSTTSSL

[10] = Cmax in Sprague-Dawley rat at 10 mg/kg, po up to 24 hrs by LC/MS/MS analysis; type: ADME, organism-based; parameters: dose 10 mg/kg, route oral; conditions: in vivo; outline: as §1
[11] = AUC (0 to 24 hrs) in Sprague-Dawley rat at 3 mg/kg, iv by LC/MS/MS analysis; type: ADME, organism-based; parameters: time < 24 hr, dose 3 mg/kg, route intravenous; conditions: plasma; outline: as §1
[12] = Half life in Sprague-Dawley rat at 3 mg/kg, po by LC/MS/MS analysis; type: ADME, organism-based; parameters: dose 3 mg/kg, route oral; conditions: in vivo; outline: as §1
[13] = Tmax in Sprague-Dawley rat at 3 mg/kg, iv by LC/MS/MS analysis; type: ADME, organism-based; parameters: dose 3 mg/kg, route intravenous; conditions: in vivo; outline: as §1
Rattus norvegicus [14] = assay: Neurotoxicity in Sprague-Dawley rat assessed as impairment of motor coordination at 3 to 10 mg/kg, po administered 2 hrs prior to test by rotarod test; type: toxicity, organism-based; parameters: dose 3-10 mg/kg, route oral; conditions: in vivo
Outline: (§2)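 Rats were trained to stay on a 4 rpm rotorod for 1 min, with up to four attempts, and were retested 30-60 min later; failures were excluded. Trained rats (8/group) received oral aqueous solution (3, 10 or 30 mg/kg) or vehicle and were retested 120 min later, scored as seconds on the rotorod. One-way ANOVA with Dunnett's test was run against vehicle.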

[15] = Half life in Sprague-Dawley rat at 1 mg/kg, po by LC/MS/MS analysis; type: ADME, organism-based; parameters: dose 1 mg/kg, route oral; conditions: in vivo; outline: as §1
[16] = Tmax in Sprague-Dawley rat at 1 mg/kg, po by LC/MS/MS analysis; type: ADME, organism-based; parameters: dose 1 mg/kg, route oral; conditions: in vivo; outline: as §1
[17] = AUC (0 to 24 hrs) in Sprague-Dawley rat at 3 mg/kg, po by LC/MS/MS analysis; type: ADME, organism-based; parameters: time < 24 hr, dose 3 mg/kg, route oral; conditions: plasma; outline: as §1
[18] = AUC (0 to 24 hrs) in Sprague-Dawley rat at 10 mg/kg, po by LC/MS/MS analysis; type: ADME, organism-based; parameters: time < 24 hr, dose 10 mg/kg, route oral; conditions: plasma; outline: as §1
[19] = target: T2, Metabotropic glutamate receptor 2 (Homo sapiens, UniProt Q14416); assay: Agonist activity at human mGlu2 receptor expressed in golden Syrian hamster AV12 cells coexpressing EAAT1 after 20 mins by HTRF assay; type: cell-based
T2 sequence (Q14416 whole entry): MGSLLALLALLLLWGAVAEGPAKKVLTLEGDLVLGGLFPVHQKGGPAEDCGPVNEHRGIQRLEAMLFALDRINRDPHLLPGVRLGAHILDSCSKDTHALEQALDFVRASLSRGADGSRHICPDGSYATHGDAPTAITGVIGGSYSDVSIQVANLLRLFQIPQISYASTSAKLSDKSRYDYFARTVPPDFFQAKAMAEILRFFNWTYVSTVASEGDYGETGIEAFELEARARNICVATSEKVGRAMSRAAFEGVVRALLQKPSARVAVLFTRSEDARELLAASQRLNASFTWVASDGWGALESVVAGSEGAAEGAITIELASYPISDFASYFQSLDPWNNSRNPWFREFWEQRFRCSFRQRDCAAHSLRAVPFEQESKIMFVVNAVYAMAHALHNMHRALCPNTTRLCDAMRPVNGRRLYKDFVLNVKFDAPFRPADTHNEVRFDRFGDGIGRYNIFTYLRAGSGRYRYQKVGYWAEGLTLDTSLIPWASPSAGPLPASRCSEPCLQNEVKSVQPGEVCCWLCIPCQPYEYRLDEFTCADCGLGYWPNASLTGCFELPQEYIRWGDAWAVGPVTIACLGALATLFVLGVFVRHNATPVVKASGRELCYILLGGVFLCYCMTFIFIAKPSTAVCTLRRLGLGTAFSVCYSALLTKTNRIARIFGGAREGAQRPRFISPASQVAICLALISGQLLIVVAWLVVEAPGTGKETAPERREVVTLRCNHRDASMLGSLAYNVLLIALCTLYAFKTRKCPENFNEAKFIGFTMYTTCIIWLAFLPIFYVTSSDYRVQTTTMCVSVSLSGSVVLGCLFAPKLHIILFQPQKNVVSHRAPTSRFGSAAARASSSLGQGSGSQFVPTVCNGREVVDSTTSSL

[20] = Half life in Sprague-Dawley rat at 3 mg/kg, iv by LC/MS/MS analysis; type: ADME, organism-based; parameters: dose 3 mg/kg, route intravenous; conditions: in vivo; outline: as §1
Rattus norvegicus [21] = assay: Antipsychotic activity in po dosed Sprague-Dawley rat assessed as decrease in PCP-elicited ambulations administered 2 hrs prior to test measured for 60 mins; type: functional
[22] = Cmax in Sprague-Dawley rat at 1 mg/kg, po up to 24 hrs by LC/MS/MS analysis; type: ADME, organism-based; parameters: dose 1 mg/kg, route oral; conditions: in vivo; outline: as §1
[23] = target: T3, Metabotropic glutamate receptor 6 (Homo sapiens, UniProt O15303); assay: Agonist activity at human mGlu6 receptor expressed in golden Syrian hamster AV12 cells coexpressing EAAT1 after 20 mins by FLIPR assay; type: cell-based
T3 sequence (O15303 whole entry): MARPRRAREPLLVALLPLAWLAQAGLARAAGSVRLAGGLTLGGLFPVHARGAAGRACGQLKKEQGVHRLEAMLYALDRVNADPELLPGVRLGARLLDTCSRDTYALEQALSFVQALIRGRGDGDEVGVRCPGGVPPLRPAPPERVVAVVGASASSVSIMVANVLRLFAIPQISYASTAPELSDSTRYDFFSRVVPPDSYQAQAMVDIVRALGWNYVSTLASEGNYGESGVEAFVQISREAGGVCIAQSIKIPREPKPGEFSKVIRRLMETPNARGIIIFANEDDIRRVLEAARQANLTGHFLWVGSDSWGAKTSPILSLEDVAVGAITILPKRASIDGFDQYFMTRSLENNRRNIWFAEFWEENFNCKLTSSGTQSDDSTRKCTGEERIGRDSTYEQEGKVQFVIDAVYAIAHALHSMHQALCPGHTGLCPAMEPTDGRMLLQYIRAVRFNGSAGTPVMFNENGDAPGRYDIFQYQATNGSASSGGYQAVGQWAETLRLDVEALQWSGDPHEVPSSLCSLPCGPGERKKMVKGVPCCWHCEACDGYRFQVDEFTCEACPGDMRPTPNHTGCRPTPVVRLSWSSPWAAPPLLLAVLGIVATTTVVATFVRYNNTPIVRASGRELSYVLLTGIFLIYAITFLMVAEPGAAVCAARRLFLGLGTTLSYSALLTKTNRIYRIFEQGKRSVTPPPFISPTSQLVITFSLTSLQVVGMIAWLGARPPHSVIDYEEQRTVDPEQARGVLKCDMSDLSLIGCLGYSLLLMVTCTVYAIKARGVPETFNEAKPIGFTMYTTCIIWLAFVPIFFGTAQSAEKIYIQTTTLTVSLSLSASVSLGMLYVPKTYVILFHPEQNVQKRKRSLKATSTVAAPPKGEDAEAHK

[24] = Oral bioavailability in Sprague-Dawley rat at 3 mg/kg up to 24 hrs by LC/MS/MS analysis; type: ADME, organism-based; conditions: in vivo; outline: as §1
[25] = Volume of distribution at steady state in Sprague-Dawley rat at 3 mg/kg, iv up to 24 hrs by LC/MS/MS analysis; type: ADME, organism-based; parameters: dose 3 mg/kg, route intravenous; conditions: in vivo, read-out: Vdss; outline: as §1
Rattus norvegicus [26] = assay: Neurotoxicity in Sprague-Dawley rat assessed as impairment of motor coordination at 30 mg/kg, po administered 2 hrs prior to test by rotarod test; type: toxicity, organism-based; parameters: dose 30 mg/kg, route oral; conditions: in vivo; outline: as §2
[27] = target: T1, Metabotropic glutamate receptor 3; assay: Antagonist activity at human mGlu3 receptor expressed in golden Syrian hamster AV12 cells coexpressing EAAT1 assessed as inhibition of forskolin-stimulated cAMP production after 20 mins by HTRF assay; type: functional, cell-based
[28] = target: T2, Metabotropic glutamate receptor 2; assay: Antagonist activity at human mGlu2 receptor expressed in golden Syrian hamster AV12 cells coexpressing EAAT1 assessed as inhibition of forskolin-stimulated cAMP production after 20 mins by HTRF assay; type: functional, cell-based
[29] = target: T3, Metabotropic glutamate receptor 6; assay: Agonist activity at human mGlu6 receptor expressed in golden Syrian hamster AV12 cells coexpressing EAAT1 assessed as inhibition of forskolin-stimulated cAMP production after 20 mins by FLIPR assay
[30] = target: T3, Metabotropic glutamate receptor 6; assay: Antagonist activity at human mGlu6 receptor expressed in golden Syrian hamster AV12 cells coexpressing EAAT1 assessed as inhibition of forskolin-stimulated cAMP production after 20 mins by FLIPR assay relative to control; type: functional, cell-based

SMILES: N[C@@]1(C(=O)O)C[C@H](O)[C@H]2[C@H](C(=O)O)[C@H]21
EC50 [4]: > 25 µM | EC50 [29]: 3.04 µM | EC50 [19]: 0.0075 µM

SMILES: N[C@@H]1C[C@@](N)(C(=O)O)[C@@H]2[C@@H](C(=O)O)[C@@H]21
EC50 [4]: > 25 µM | EC50 [9]: 0.0571 µM | EC50 [19]: 0.0479 µM | EC50 [23]: 11.8 µM

SMILES: N[C@@]1(C(=O)O)C[C@H](Sc2ccccc2)[C@H]2[C@H](C(=O)O)[C@H]21
IC50 [27]: 3.37 µM | EC50 [4]: > 25 µM | EC50 [19]: 1.17 µM | EC50 [23]: 3.25 µM

SMILES: N[C@@]1(C(=O)O)CC[C@H]2[C@H](C(=O)O)[C@H]21
EC50 [4]: > 25 µM | EC50 [9]: 0.0271 µM | EC50 [23]: 3.36 µM

SMILES: N[C@H]1C[C@@](N)(C(=O)O)[C@@H]2[C@@H](C(=O)O)[C@@H]21
EC50 [4]: > 25 µM | EC50 [9]: 0.0249 µM | EC50 [19]: 0.0212 µM | EC50 [23]: 9.37 µM

SMILES: C[C@@H]1C[C@@](N)(C(=O)O)[C@@H]2[C@@H](C(=O)O)[C@@H]21
IC50 [27]: 3.42 µM | EC50 [4]: > 25 µM | EC50 [19]: 0.0636 µM | EC50 [23]: 7.54 µM

SMILES: CC(=O)N[C@@H]1C[C@@](N)(C(=O)O)[C@@H]2[C@@H](C(=O)O)[C@@H]21
IC50 [27]: 3.39 µM | EC50 [4]: > 25 µM | IC50 [28]: 4.99 µM | EC50 [23]: 6.69 µM

Second part, led by results:

Cmax [1]: 3.94 µM | C0 [2]: 36.7 µM | Tmax [3]: 1.8 h | EC50 [4]: 11.5 µM | AUC(0-t) at 24 h [5]: 2.79 µM·h | half-life [6]: 5.9 h | Tmax [7]: 2 h | clearance [8]: 14.8 mL/min/kg | EC50 [9]: 0.00024 µM | Cmax [10]: 7.94 µM | AUC(0-t) at 24 h [11]: 16.7 µM·h | half-life [12]: 3.5 h | Tmax [13]: 0 h | half-life [15]: 2.7 h | Tmax [16]: 2.5 h | AUC(0-t) at 24 h [17]: 10.7 µM·h | AUC(0-t) at 24 h [18]: 23.6 µM·h | EC50 [19]: 0.00056 µM | half-life [20]: 7.3 h | Cmax [22]: 0.713 µM | EC50 [23]: 1.41 µM | bioavailability [24]: 64.4% | Vd [25]: 1.25 L/kg
SMILES: N[C@@]1(C(=O)O)C[C@@H](F)[C@H]2[C@H](C(=O)O)[C@H]21
Activity (Rattus norvegicus [14]): Non-toxic | Activity (Rattus norvegicus [21]): Dose-dependent effect | ED50 (Rattus norvegicus [21]): 2.08 mg/kg | Activity (Rattus norvegicus [26]): Toxic

EC50 [4]: > 25 µM | EC50 [9]: 0.166 µM | EC50 [19]: 0.0286 µM | EC50 [23]: 9.28 µM
SMILES: C[C@H]1C[C@@](N)(C(=O)O)[C@@H]2[C@@H](C(=O)O)[C@@H]21

IC50 [27]: 0.895 µM | EC50 [4]: > 25 µM | IC50 [28]: 7.02 µM | EC50 [23]: 1.27 µM
SMILES: N[C@@]1(C(=O)O)C[C@@H](Sc2ccccc2)[C@H]2[C@H](C(=O)O)[C@H]21

EC50 [4]: > 25 µM | EC50 [19]: 0.0076 µM | EC50 [23]: 4.37 µM
SMILES: N[C@@]1(C(=O)O)C[C@@H](O)[C@H]2[C@H](C(=O)O)[C@H]21

EC50 [4]: 12.4 µM | EC50 [9]: 0.0123 µM | EC50 [19]: 0.0082 µM | EC50 [23]: 0.78 µM
SMILES: [N-]=[N+]=N[C@@H]1C[C@@](N)(C(=O)O)[C@@H]2[C@@H](C(=O)O)[C@@H]21

EC50 [4]: 12 µM | EC50 [9]: 0.0235 µM | EC50 [29]: 1.89 µM | EC50 [19]: 0.0122 µM | %max [30]: 100%
SMILES: [N-]=[N+]=N[C@H]1C[C@@](N)(C(=O)O)[C@@H]2[C@@H](C(=O)O)[C@@H]21

EC50 [4]: 1.59 µM | EC50 [9]: 0.0155 µM | EC50 [29]: 0.267 µM | EC50 [19]: 0.0013 µM | %max [30]: 100%
SMILES: C=C1C[C@@](N)(C(=O)O)[C@H]2[C@@H]1[C@@H]2C(=O)O

EC50 [4]: 4.3 µM | EC50 [9]: 0.193 µM | EC50 [19]: 0.257 µM | EC50 [23]: 0.709 µM
SMILES: CC(=O)N[C@H]1C[C@@](N)(C(=O)O)[C@@H]2[C@@H](C(=O)O)[C@@H]21

EC50 [4]: 6.53 µM | EC50 [9]: 0.00011 µM | EC50 [29]: 1.38 µM | EC50 [19]: 0.00016 µM | %max [30]: 100%
SMILES: N[C@@]1(C(=O)O)CC(=O)[C@H]2[C@H](C(=O)O)[C@H]21
